In ChEMBL document CHEMBL1145430, “Synthesis and simple 18F-labeling of 3-fluoro-5-(2-(2-(fluoromethyl)thiazol-4-yl)ethynyl)benzonitrile as a high affinity radioligand for imaging monkey brain metabotropic glutamate subtype-5 receptors with positron emission tomography” (J Med Chem, 2007):

How the values were obtained:
[1] = molecular target: 5-hydroxytryptamine receptor 2B (Homo sapiens, UniProt P41595); assay: Displacement of [3H]LSD from 5HT2B receptor
[2] = molecular target: 5-hydroxytryptamine receptor 1A (Homo sapiens, UniProt P08908); assay: Displacement of [3H]8-OH-DPAT from 5HT1A receptor
[3] = molecular target: Muscarinic acetylcholine receptor M5 (Homo sapiens, UniProt P08912); assay: Displacement of [3H]QNB from muscarinic M5 receptor
[4] = molecular target: Serotonin 3 (5-HT3) receptor; assay: Displacement of [3H]zacopride from 5HT3 receptor; type: protein-complex assay, Homo sapiens
[5] = molecular target: Sigma non-opioid intracellular receptor 1 (Homo sapiens, UniProt Q99720); assay: Binding affinity to sigma1 receptor
[6] = molecular target: Muscarinic acetylcholine receptor M1 (Homo sapiens, UniProt P11229); assay: Displacement of [3H]QNB from muscarinic M1 receptor
[7] = molecular target: Sodium-dependent dopamine transporter (Homo sapiens, UniProt Q01959); assay: Displacement of [3H]WIN-35428 from DAT
[8] = molecular target: Beta-1 adrenergic receptor (Homo sapiens, UniProt P08588); assay: Displacement of [125I]pindolol from adrenergic beta-1 receptor
[9] = molecular target: Alpha-1B adrenergic receptor (Homo sapiens, UniProt P35368); assay: Displacement of [3H]prazosin from adrenergic alpha-1B receptor
[10] = molecular target: 5-hydroxytryptamine receptor 1B (Homo sapiens, UniProt P28222); assay: Displacement of [3H]GR-125743 from 5HT1B receptor
[11] = molecular target: Alpha-2C adrenergic receptor (Homo sapiens, UniProt P18825); assay: Displacement of [3H][…] from adrenergic alpha-2C receptor
D(4) dopamine receptor = D(4) dopamine receptor (Homo sapiens, UniProt P21917); assay: Displacement of [3H]N-methylspiperone from dopamine D4 receptor
[12] = molecular target: Metabotropic glutamate receptor 1 (Homo sapiens, UniProt Q13255); assay: Binding affinity at mGluR1
[13] = molecular target: Metabotropic glutamate receptor 4 (Homo sapiens, UniProt Q14833); assay: Binding affinity at mGluR4
Mu-type opioid receptor = Mu-type opioid receptor (Homo sapiens, UniProt P35372); assay: Displacement of [3H]diprenorphine from mu opioid receptor
[14] = molecular target: Metabotropic glutamate receptor 2 (Homo sapiens, UniProt Q14416); assay: Binding affinity at mGluR2
[15] = molecular target: Kappa-type opioid receptor (Homo sapiens, UniProt P41145); assay: Displacement of [3H]bremazocine from kappa opioid receptor
Histamine H1 receptor = Histamine H1 receptor (Homo sapiens, UniProt P35367); assay: Binding affinity to histamine H1 receptor
[16] = Lipophilicity, log D of the compound; type: physicochemical; conditions: octanol/water
In short: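 Partition of the [18F]-labeled radioligand between n-octanol and sodium phosphate buffer (0.15 M, pH 7.4) was measured, following a general method described earlier.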

[17] = molecular target: Metabotropic glutamate receptor 8 (Homo sapiens, UniProt O00222); assay: Binding affinity at mGluR8
D(1B) dopamine receptor = D(1B) dopamine receptor (Homo sapiens, UniProt P21918); assay: Displacement of radiolabeled SKF-38393 from dopamine D5 receptor
[18] = molecular target: Alpha-2A adrenergic receptor (Homo sapiens, UniProt P08913); assay: Displacement of [3H][…] from adrenergic alpha2A receptor
Histamine H4 receptor = Histamine H4 receptor (Homo sapiens, UniProt Q9H3N8); assay: Binding affinity to histamine H4 receptor
D(2) dopamine receptor = D(2) dopamine receptor (Homo sapiens, UniProt P14416); assay: Displacement of [3H]N-methylspiperone from dopamine D2 receptor
[19] = molecular target: Beta-2 adrenergic receptor (Homo sapiens, UniProt P07550); assay: Displacement of [125I]pindolol from adrenergic beta-2 receptor
Histamine H2 receptor = Histamine H2 receptor (Homo sapiens, UniProt P25021); assay: Binding affinity to from histamine H2 receptor
D(3) dopamine receptor = D(3) dopamine receptor (Homo sapiens, UniProt P35462); assay: Displacement of [3H]N-methylspiperone from dopamine D3 receptor
[20] = molecular target: Alpha-2B adrenergic receptor (Homo sapiens, UniProt P18089); assay: Displacement of [3H][…] from adrenergic alpha-2B receptor
[21] = molecular target: Sodium-dependent serotonin transporter (Homo sapiens, UniProt P31645); assay: Displacement of [3H]citalopram from SERT
[22] = molecular target: Muscarinic acetylcholine receptor M4 (Homo sapiens, UniProt P08173); assay: Displacement of [3H]QNB from muscarinic M4 receptor
[23] = Displacement of [3H]MK-801 from NMDA receptor; set-up: species or system Homo sapiens
[24] = molecular target: 5-hydroxytryptamine receptor 7 (Homo sapiens, UniProt P34969); assay: Displacement of [3H]LSD from 5HT7 receptor
[25] = molecular target: Delta-type opioid receptor (Homo sapiens, UniProt P41143); assay: Displacement of [3H]DADLE from delta opioid receptor
[26] = molecular target: 5-hydroxytryptamine receptor 1E (Homo sapiens, UniProt P28566); assay: Displacement of [3H]5-HT from 5HT1E receptor
[27] = molecular target: 5-hydroxytryptamine receptor 2A (Homo sapiens, UniProt P28223); assay: Displacement of [3H]ketanserin from 5HT2A receptor
[28] = molecular target: 5-hydroxytryptamine receptor 1D (Homo sapiens, UniProt P28221); assay: Displacement of [3H]GR-125743 from 5HT1D receptor
[29] = molecular target: Metabotropic glutamate receptor 5 (Rattus norvegicus, UniProt P31424); assay: Displacement of […] from mGluR5 in rat brain membrane; type: cell membranes
In short: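 Competition binding against [³H]MPEPy in rat whole-brain membranes (minus cerebellum and brainstem), homogenized in 50 mM Tris-HCl/saline pH 7.5, pelleted at 39 800 g. Membranes 5 mg/800 µL final. Competitor from 10 mM ethanol stock, final 0.01 nM to 1 mM. Incubated 1 h at 22 °C, filtered on PEI-soaked GF/B, washed with cold saline, scintillation counted. Three determinations.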

Histamine H3 receptor = Histamine H3 receptor (Homo sapiens, UniProt Q9Y5N1); assay: Binding affinity to histamine H3 receptor
[30] = molecular target: Metabotropic glutamate receptor 6 (Homo sapiens, UniProt O15303); assay: Binding affinity at mGluR6
[31] = molecular target: 5-hydroxytryptamine receptor 6 (Homo sapiens, UniProt P50406); assay: Displacement of [3H]LSD from 5HT6 receptor
[32] = molecular target: Muscarinic acetylcholine receptor M2 (Homo sapiens, UniProt P08172); assay: Displacement of [3H]QNB from muscarinic M2 receptor
D(1A) dopamine receptor = D(1A) dopamine receptor (Homo sapiens, UniProt P21728); assay: Displacement of [3H]SCH-23390 from dopamine D1 receptor
[33] = molecular target: Muscarinic acetylcholine receptor M3 (Homo sapiens, UniProt P20309); assay: Displacement of [3H]QNB from muscarinic M3 receptor
[34] = molecular target: 5-hydroxytryptamine receptor 5A (Homo sapiens, UniProt P47898); assay: Displacement of [3H]LSD from 5HT5A receptor
[35] = molecular target: 5-hydroxytryptamine receptor 2C (Homo sapiens, UniProt P28335); assay: Displacement of [3H]mesulergine from 5HT2C receptor
[36] = molecular target: Sodium-dependent noradrenaline transporter (Homo sapiens, UniProt P23975); assay: Displacement of [3H]nisoxitine from NET
[37] = molecular target: Alpha-1A adrenergic receptor (Homo sapiens, UniProt P35348); assay: Displacement of [3H]prazosin from adrenergic alpha-1A receptor
Sequence of Alpha-1A adrenergic receptor (P35348 whole entry): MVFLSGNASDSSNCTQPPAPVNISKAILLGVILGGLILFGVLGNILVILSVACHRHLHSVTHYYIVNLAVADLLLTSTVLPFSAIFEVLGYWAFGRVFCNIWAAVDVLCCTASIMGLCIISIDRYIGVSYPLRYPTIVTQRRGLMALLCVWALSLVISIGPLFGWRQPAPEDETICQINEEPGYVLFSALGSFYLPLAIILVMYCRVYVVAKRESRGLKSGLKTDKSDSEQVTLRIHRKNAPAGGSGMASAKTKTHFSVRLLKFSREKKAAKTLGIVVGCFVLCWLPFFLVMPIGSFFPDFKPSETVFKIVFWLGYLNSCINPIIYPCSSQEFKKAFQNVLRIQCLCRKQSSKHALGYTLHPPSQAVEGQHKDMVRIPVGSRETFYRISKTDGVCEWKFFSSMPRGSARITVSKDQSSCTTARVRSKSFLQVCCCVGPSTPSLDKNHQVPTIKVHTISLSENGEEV

Sequence of 5-hydroxytryptamine receptor 6 (P50406 whole entry): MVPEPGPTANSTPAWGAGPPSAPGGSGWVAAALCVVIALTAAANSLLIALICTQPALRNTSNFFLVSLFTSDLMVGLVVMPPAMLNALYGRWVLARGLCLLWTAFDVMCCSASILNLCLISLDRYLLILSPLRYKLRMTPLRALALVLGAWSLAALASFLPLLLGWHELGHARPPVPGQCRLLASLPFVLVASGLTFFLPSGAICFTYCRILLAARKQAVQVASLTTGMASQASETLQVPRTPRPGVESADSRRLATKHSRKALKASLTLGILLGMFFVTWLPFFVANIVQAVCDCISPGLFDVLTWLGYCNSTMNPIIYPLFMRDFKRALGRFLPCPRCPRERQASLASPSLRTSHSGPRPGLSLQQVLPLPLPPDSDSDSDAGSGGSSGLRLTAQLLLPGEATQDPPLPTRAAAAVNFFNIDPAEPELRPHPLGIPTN
Sequence of Histamine H1 receptor (P35367 whole entry): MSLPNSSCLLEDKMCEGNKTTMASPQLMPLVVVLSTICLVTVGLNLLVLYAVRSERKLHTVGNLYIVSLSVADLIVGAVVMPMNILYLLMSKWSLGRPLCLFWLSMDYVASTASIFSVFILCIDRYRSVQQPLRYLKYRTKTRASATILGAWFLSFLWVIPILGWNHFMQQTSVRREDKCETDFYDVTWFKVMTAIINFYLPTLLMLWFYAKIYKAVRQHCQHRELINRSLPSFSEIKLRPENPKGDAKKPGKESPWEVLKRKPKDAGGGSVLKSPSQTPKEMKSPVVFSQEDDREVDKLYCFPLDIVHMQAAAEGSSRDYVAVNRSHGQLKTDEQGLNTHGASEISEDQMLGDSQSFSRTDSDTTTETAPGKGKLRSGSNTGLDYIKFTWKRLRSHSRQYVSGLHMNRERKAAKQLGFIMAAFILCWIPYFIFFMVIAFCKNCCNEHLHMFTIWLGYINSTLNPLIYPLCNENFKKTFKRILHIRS
Sequence of 5-hydroxytryptamine receptor 5A (P47898 whole entry): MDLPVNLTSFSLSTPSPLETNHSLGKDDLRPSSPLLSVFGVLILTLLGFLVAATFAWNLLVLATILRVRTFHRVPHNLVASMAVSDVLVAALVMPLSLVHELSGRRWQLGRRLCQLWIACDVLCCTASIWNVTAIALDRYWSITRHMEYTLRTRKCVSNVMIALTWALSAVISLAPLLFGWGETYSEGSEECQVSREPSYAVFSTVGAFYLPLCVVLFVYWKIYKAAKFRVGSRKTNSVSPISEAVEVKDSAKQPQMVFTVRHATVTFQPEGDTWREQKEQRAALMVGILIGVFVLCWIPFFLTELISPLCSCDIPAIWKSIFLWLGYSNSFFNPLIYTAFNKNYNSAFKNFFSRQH
Sequence of 5-hydroxytryptamine receptor 2B (P41595 whole entry): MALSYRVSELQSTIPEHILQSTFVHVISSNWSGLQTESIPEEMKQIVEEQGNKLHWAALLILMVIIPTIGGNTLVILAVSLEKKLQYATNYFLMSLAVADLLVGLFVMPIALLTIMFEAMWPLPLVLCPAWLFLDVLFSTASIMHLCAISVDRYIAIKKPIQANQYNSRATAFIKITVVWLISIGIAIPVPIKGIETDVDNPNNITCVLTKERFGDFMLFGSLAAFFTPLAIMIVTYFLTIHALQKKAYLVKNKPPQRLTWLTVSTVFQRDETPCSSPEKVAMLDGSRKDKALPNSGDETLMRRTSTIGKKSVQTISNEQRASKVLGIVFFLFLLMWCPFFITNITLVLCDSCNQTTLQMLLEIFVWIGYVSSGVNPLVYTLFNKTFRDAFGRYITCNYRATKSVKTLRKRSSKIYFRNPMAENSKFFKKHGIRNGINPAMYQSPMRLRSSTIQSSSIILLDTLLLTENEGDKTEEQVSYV
Sequence of Metabotropic glutamate receptor 4 (Q14833 whole entry): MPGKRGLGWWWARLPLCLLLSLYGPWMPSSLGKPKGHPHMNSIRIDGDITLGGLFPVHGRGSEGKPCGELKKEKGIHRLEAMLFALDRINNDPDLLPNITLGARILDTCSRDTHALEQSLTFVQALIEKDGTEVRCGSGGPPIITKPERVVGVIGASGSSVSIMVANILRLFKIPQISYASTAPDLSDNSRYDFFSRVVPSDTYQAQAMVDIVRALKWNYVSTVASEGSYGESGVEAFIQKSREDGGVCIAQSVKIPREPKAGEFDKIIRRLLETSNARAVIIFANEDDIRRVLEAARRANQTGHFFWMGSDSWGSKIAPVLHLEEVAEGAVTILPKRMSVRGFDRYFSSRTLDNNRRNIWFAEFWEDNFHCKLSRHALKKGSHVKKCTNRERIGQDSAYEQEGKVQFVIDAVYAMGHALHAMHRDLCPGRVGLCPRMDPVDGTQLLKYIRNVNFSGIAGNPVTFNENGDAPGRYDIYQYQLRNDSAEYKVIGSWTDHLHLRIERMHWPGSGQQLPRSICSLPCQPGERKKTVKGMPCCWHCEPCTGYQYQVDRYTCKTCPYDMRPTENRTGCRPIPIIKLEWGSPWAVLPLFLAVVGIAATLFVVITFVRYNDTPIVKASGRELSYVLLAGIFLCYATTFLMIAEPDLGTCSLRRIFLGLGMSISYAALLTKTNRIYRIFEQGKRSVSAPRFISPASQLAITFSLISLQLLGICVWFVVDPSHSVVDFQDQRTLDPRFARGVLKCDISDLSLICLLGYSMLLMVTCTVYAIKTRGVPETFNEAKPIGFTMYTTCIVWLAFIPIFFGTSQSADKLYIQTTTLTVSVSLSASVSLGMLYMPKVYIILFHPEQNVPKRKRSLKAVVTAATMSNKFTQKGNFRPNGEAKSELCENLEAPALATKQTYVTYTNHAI
Sequence of Muscarinic acetylcholine receptor M3 (P20309 whole entry): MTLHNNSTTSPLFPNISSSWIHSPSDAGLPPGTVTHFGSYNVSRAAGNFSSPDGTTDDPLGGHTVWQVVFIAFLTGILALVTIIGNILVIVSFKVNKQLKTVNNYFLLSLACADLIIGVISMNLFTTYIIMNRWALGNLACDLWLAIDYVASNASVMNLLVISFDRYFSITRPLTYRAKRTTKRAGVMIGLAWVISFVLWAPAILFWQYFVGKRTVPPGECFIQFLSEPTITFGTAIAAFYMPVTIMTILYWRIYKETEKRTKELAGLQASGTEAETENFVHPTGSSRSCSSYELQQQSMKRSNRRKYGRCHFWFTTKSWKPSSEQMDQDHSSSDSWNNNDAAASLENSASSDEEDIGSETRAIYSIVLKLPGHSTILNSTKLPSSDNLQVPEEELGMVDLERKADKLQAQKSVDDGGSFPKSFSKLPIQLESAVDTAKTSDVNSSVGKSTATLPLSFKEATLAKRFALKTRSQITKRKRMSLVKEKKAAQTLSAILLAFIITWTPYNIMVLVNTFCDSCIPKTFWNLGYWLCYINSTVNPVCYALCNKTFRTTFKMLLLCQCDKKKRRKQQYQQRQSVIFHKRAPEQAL
Sequence of D(4) dopamine receptor (P21917 whole entry): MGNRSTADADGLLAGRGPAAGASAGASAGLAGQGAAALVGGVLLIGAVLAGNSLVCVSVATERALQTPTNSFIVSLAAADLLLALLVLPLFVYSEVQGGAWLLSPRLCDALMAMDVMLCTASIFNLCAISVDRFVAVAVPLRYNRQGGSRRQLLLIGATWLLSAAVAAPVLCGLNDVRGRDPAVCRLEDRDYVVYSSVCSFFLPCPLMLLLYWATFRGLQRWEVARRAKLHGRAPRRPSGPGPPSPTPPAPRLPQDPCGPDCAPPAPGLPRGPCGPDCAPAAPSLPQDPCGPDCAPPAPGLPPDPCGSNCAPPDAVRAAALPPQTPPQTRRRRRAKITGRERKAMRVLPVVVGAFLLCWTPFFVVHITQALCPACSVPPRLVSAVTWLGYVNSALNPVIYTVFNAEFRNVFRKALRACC
Sequence of D(1B) dopamine receptor (P21918 whole entry): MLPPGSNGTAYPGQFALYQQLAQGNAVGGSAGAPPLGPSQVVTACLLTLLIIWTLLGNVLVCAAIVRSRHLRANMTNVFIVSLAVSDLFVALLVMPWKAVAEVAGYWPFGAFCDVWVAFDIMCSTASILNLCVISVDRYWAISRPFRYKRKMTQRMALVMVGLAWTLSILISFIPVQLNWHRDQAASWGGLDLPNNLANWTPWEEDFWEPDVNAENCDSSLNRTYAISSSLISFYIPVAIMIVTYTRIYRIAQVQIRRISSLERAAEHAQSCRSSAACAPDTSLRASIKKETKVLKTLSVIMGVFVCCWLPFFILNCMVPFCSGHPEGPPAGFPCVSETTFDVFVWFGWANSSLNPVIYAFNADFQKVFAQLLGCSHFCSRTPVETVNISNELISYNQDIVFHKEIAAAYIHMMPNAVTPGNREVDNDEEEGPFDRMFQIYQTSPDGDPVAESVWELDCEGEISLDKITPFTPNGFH
Sequence of Sigma non-opioid intracellular receptor 1 (Q99720 whole entry): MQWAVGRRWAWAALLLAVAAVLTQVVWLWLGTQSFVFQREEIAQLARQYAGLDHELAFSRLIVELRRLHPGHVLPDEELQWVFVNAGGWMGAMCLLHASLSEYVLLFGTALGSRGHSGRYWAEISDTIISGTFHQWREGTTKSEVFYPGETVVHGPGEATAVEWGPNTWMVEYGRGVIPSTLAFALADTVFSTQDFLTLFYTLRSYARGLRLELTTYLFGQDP

Ki [1]: > 10 µM | Ki [2]: > 10 µM | Ki [3]: > 10 µM | Ki [4]: > 10 µM | Ki [5]: > 10 µM | Ki [6]: > 10 µM | Ki [7]: > 10 µM | Ki [8]: > 10 µM | Ki [9]: > 10 µM | Ki [10]: > 10 µM | Ki [11]: > 10 µM | Ki (D(4) dopamine receptor): > 10 µM | Ki [12]: > 10 µM | Ki [13]: > 10 µM | Ki (Mu-type opioid receptor): > 10 µM | Ki [14]: > 10 µM | Ki [15]: > 10 µM | Ki (Histamine H1 receptor): > 10 µM | logD [16]: 2.18 | Ki [17]: > 10 µM | Ki (D(1B) dopamine receptor): > 10 µM | Ki [18]: > 10 µM | Ki (Histamine H4 receptor): > 10 µM | Ki (D(2) dopamine receptor): > 10 µM | Ki [19]: > 10 µM | Ki (Histamine H2 receptor): > 10 µM | Ki (D(3) dopamine receptor): > 10 µM | Ki [20]: > 10 µM | Ki [21]: > 10 µM | Ki [22]: > 10 µM | Ki [23]: > 10 µM | Ki [24]: > 10 µM | Ki [25]: > 10 µM | Ki [26]: > 10 µM | Ki [27]: > 10 µM | Ki [28]: > 10 µM | IC50 [29]: 0.036 nM | Ki (Histamine H3 receptor): > 10 µM | Ki [30]: > 10 µM | Ki [31]: > 10 µM | Ki [32]: > 10 µM | Ki (D(1A) dopamine receptor): > 10 µM | Ki [33]: > 10 µM | Ki [34]: > 10 µM | Ki [35]: > 10 µM | Ki [36]: > 10 µM | Ki [37]: > 10 µM
Structure (SMILES): N#Cc1cc(F)cc(C#Cc2csc(CF)n2)c1
